Measured values from ChEMBL document CHEMBL5390295, “Isolinderalactone Ameliorates the Pathology of Alzheimer's Disease by Inhibiting the JNK Signaling Pathway” (2023).
The source made the active and inactive calls. The calls are words filed in the database; no cut-off is given here.

Experiments:
Mus musculus [1] = assay: Anti-alzheimer activity against APP/PS1 dE9 double transgenic mouse model assessed as improvement in exploratory behavior at 1 to 10 mg/kg, ip administered once daily for 30 consecutive days measured on day 1 by novel object recognition test; format: functional, organism-based; conditions: dose 1-10 mg/kg, time 31.0 day
Method in brief: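 Same mouse cohort and ip PBS dosing schedule (1 or 10 mg/kg; donepezil 5 mg/kg). Novel object recognition: two objects, 5 min session, with exploration frequency and duration scored within 2–3 cm of objects. After 24 h one object was replaced by a novel object and a second 5 min session was recorded.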

Mus musculus [2] = assay: Anti-alzheimer activity in cortex of APP/PS1 dE9 double transgenic mouse model assessed as reduction in neuronal apoptosis at 1 to 10 mg/kg, ip administered once daily for 30 consecutive days by immunofluorescence analysis; format: functional, organism-based; conditions: dose 1-10 mg/kg, time 30.0 day
Method in brief: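 Brains from dosed female APP/PS1 mice (10 months) were fixed in 4% paraformaldehyde at 4 °C for 24–48 h, taken through a sucrose gradient and OCT, and cut into 15 μm sections. Sections were permeabilized with 0.3% Triton X-100, blocked in 10% BSA for 1 h, and incubated with primary antibody overnight at 4 °C (1:200). Secondary was 1:500 for 1 h at 25 °C, with DAPI counterstain and confocal imaging, in triplicate.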

Mus musculus [3] = assay: Anti-alzheimer activity against mouse model APP/PS1 dE9 double transgenic mouse model assessed as improvement in average movement speed at 1 to 10 mg/kg, ip administered once daily for 30 consecutive days measured on day 1 by novel object recognition test; format: functional, organism-based; conditions: dose 1-10 mg/kg, time 31.0 day
Mus musculus [4] = assay: Anti-alzheimer activity in hippocampus of APP/PS1 dE9 double transgenic mouse model assessed as decrease in MDA level at 1 to 10 mg/kg, ip administered once daily for 30 consecutive days […]; format: functional, organism-based; conditions: dose 1-10 mg/kg, time 30.0 day
Mus musculus [5] = assay: Anti-alzheimer activity in hippocampus of APP/PS1 dE9 double transgenic mouse model assessed as suppression in p-JNK level at 10 mg/kg, ip administered once daily for 30 consecutive days by Western blot analysis; format: functional, organism-based; conditions: time 30.0 day
Method in brief: (§1)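 Hippocampal homogenates from dosed APP/PS1 mice were extracted in RIPA and protein measured by BCA. Samples were run by SDS electrophoresis, transferred to 0.22 μm PVDF for 90 min, blocked with 5% BSA in TBST for 2 h at RT, and probed with primaries 1:1000 overnight at 4 °C. HRP secondary was applied for 2 h at RT.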

Mus musculus [6] = assay: Anti-alzheimer activity against APP/PS1 dE9 double transgenic mouse model assessed as decrease in escape latency at 10 mg/kg, ip administered once daily for 30 consecutive day measured on day 5 by morris water maze test; format: functional, organism-based; conditions: time 35.0 day
Method in brief: (§2)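 Female APP/PS1 mice, 10 months old, about 30 g, 10 per group. Dosing was intraperitoneal in 1× PBS, once daily for one month (1 or 10 mg/kg test; 5 mg/kg donepezil). WT and untreated APP/PS1 controls got PBS. Morris water maze: training days 1–4, averaged escape latency. Day-5 probe trial ran 60 s with the platform removed, recording platform crossings and time per quadrant. Mean ± SEM.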

PC-12 [7] = assay: Neuroprotective activity against in Abeta1-42 induced rat PC12 cells assessed as effect on cleaved caspase-3 level at 10 uM preincubated for 3 hrs followed by Abeta1-42 induction and measured after 24 hrs in the presence of SP600125 by Western blot analysis; format: functional, cell-based; conditions: time 27.0 hrs
Method in brief: (§3)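 Aβ1–42 challenge in PC12 cells was 10 μM for 24 h after 3 h pretreatment at 10 μM. SP600125 (1.25 μM) was added 0.5 h before pretreatment where used. Cells were lysed in RIPA and protein measured by BCA. Blotting used PVDF transfer, 5% BSA/TBST block for 2 h, primaries 1:1000 overnight at 4 °C, and HRP secondary for 2 h. Bcl-2/Bax ratio and band intensities were quantified.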

Mus musculus [8] = assay: Neuroprotective activity in APP/PS1 dE9 double transgenic mouse model assessed as improvement in spatial memory at 10 mg/kg, ip administered once daily for 30 consecutive days […] by morris water maze test; format: functional, organism-based; conditions: time 36.0 day; method in brief: as §2
PC-12 [9] = assay: Neuroprotective activity against rat PC12 cells assessed as reversal of Abeta1-42 induced Bax expression at 10 uM preincubated for 3 hrs followed by Abeta1-42 induction and measured after 24 hrs by Western blot analysis; format: functional, cell-based; conditions: time 27.0 hrs; method in brief: as §3
Mus musculus [10] = assay: Anti-alzheimer activity in hippocampus of APP/PS1 dE9 double transgenic mouse model assessed as increase in […] at 1 to 10 mg/kg, ip administered once daily for 30 consecutive days […]; format: functional, organism-based; conditions: dose 1-10 mg/kg, time 30.0 day
Method in brief: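 Hippocampal tissue from dosed APP/PS1 mice was lysed in RIPA. SOD activity was read by WST-8/xanthine oxidase formazan kit assay and MDA by lipid peroxidation kit, with absorbance on a microplate reader.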

PC-12 [11] = assay: Neuroprotective activity in rat PC12 cells assessed as reversal of Abeta1-42 induced caspase-3 activation at 10 uM preincubated for 3 hrs followed by Abeta1-42 induction and measured after 24 hrs by Western blot analysis; format: functional, cell-based; conditions: time 27.0 hrs
Method in brief: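 PC12 cells (DMEM, 10% FBS, 37 °C, 5% CO2) pretreated 3 h, then given 10 μM Aβ1–42 oligomer (10 mM DMSO stock aged 7 days at 37 °C, diluted in medium) for 24 h. RIPA lysates were blotted on PVDF, blocked in 5% BSA/TBST, and probed overnight at 4 °C for cleaved caspase-3 (1:1000), then HRP secondary. Band intensity was quantified; mean ± SEM of three experiments.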

Mus musculus [12] = assay: Anti-alzheimer activity in hippocampus of APP/PS1 dE9 double transgenic mouse model assessed as decrease in the level of caspase-3 activation at 10 mg/kg, ip administered once daily for 30 consecutive days by Western blot analysis; format: functional, organism-based; conditions: time 30.0 day; method in brief: as §1
PC-12 [13] = assay: Neuroprotective activity against Abeta1-42 induced rat PC12 cells assessed as […] at 1.25 to 10 uM preincubated for 3 hrs followed by Abeta1-42 induction and measured after 24 hrs by MTT assay; format: functional, cell-based; conditions: dose 1.25-10 µM, time 27.0 hrs
Method in brief: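 PC12 cells were seeded at 5×10^3/well and pretreated 3 h with test compound (range or 10 μM), with or without SP600125 1.25 μM for 0.5 h beforehand. Cells were then exposed to 10 μM Aβ1–42 oligomers for 24 h. MTT 0.5 mg/mL was added for 3–4 h, formazan dissolved in DMSO, and absorbance read at 570 nm. Viability is given as % of control.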

PC12 = assay: Restoration of mitochondrial membrane potential in Abeta1-42 induced rat PC12 cells at 10 uM preincubated for 3 hrs followed by Abeta1-42 induction and measured after 24 hrs by JC-1 staining based analysis; format: cell-based; conditions: time 27.0 hrs
Method in brief: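 PC12 cells pretreated 3 h, then exposed to 10 μM Aβ1–42 oligomer for 24 h. Cells were loaded with JC-1 (10 μg/mL, serum-free medium) for 30 min at 37 °C and washed twice in PBS. Plate-reader fluorescence was read as red (ex 560/em 595) and green (ex 485/em 535); Δψm = red/green ratio, normalized to control. Mean ± SEM, three experiments.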

C=C[C@@]1(C)Cc2occ(C)c2[C@@H]2OC(=O)C(=C)[C@@H]21 [ISOLINDERALACTONE]
Activity (Mus musculus [1]): Active
Activity (Mus musculus [2]): Active
Activity (Mus musculus [3]): Active
Activity (Mus musculus [4]): Active
Activity (Mus musculus [5]): Active
Activity (Mus musculus [6]): Active
Activity (PC-12 [7]): inactive
Activity (Mus musculus [8]): Active
Activity (PC-12 [9]): Active
Activity (Mus musculus [10]): Active
Activity (PC-12 [11]): Active
Activity (Mus musculus [12]): Active
Activity (PC-12 [13]): Active
Activity (PC12): Active
